A short description of data set [1]: Cmax in male CD1 mouse at 3 mg/kg, IV measured upto 24 hrs by LC-MS/MS-39 analysis. The class given is ADME, organism-based. The settings on record: in vivo. An outline of the steps:
(§1)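 Three male CD1 mice given a single 3 mg/kg intravenous dose. Plasma prepared on ice by centrifugation (2000 g, 5 min, 4 °C) within 15 min, held at about −70 °C. Acetonitrile precipitation, then LC-MS/MS quantitation. Mean ± SD, n=3.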

Data set [2] deals with T1, von Hippel-Lindau disease tumor suppressor/Cyclin-dependent kinase 7 (Homo sapiens) (UniProt P50613+P40337). In words: PROTAC activity at CDK7/VHL in human Jurkat cells assessed as degradation of CDK7 at 0.1 uM measured after 16 hrs incubation by immunoblot analysis relative to control. The format is cell-based. An outline of the steps:
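Jurkat cells given VHL-recruiting compounds at 0.1 or 1 μM for 16 h. RIPA lysis, BCA normalization, 4–20% SDS-PAGE, nitrocellulose transfer. CDK7 (1:1000) and β-actin probed overnight at 4 °C, IRDye secondaries, Odyssey detection. Quantified against control, mean ± SEM from three independent biological replicates.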
For orientation: A western blot detects proteins with antibodies after separation by electrophoresis.

Data set [3] concerns the target T1, von Hippel-Lindau disease tumor suppressor/Cyclin-dependent kinase 7 (Homo sapiens). The data set can be described thus: PROTAC activity at CDK7/VHL in human OVCAR-3 cells assessed as degradation of CDK7 at 0.1 to 5 uM measured after 6 hrs incubation by immunoblot analysis. The format is cell-based. The settings on record: dose 0.1-5 µM.
Data set [4] addresses von Hippel-Lindau disease tumor suppressor/Cyclin-dependent kinase 5 (Homo sapiens) (UniProt Q00535+P40337). In words: PROTAC activity at CDK5/VHL in human Jurkat cells assessed as degradation of CDK7 measured at 10 to 500 nM after 6 hrs incubation by Western blotting analysis. The class given is cell-based. The settings on record: dose 10-500 nM.
Data set [5] addresses T1, von Hippel-Lindau disease tumor suppressor/Cyclin-dependent kinase 7 (Homo sapiens). In words: PROTAC activity at CDK7/VHL in human Jurkat cells assessed as degradation of CDK7 in presence of 10 uM (S,R,S)-AHPC-me at 0.1 uM measured after 6 hrs incubation by immunoblot analysis. The class given is cell-based. An outline of the steps: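 Jurkat cells pretreated 2 h with MG132, MLN-4924, YKL-5–167 or a VHL ligand, then given degrader for 6 h. CDK7 immunoblotted: RIPA lysis, SDS-PAGE, anti-CDK7 1:1000, IRDye secondaries.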

For data set [6], the target named is von Hippel-Lindau disease tumor suppressor/Cyclin-dependent kinase 4 (Homo sapiens) (UniProt P11802+P40337). The data set can be described thus: PROTAC activity at CDK4/VHL in human Jurkat cells assessed as degradation of CDK7 measured at 10 to 500 nM after 6 hrs incubation by Western blotting analysis. The class given is cell-based. The settings on record: dose 10-500 nM.

Data set [7] concerns the target von Hippel-Lindau disease tumor suppressor/Cyclin-dependent kinase 6 (Homo sapiens) (UniProt Q00534+P40337). In words: PROTAC activity at CDK6/VHL in human Jurkat cells assessed as degradation of CDK7 measured at 10 to 500 nM after 6 hrs incubation by Western blotting analysis. The format is cell-based. The settings on record: dose 10-500 nM.
Data set [8] addresses T1, von Hippel-Lindau disease tumor suppressor/Cyclin-dependent kinase 7 (Homo sapiens). The data set can be described thus: PROTAC activity at CDK7/VHL in human MOLT-4 cells assessed as degradation of CDK7 at 0.1 to 5 uM measured after 6 hrs incubation by immunoblot analysis. The format is cell-based. The settings on record: dose 0.1-5 µM.
The next data set has as its system SU-DHL-5. The data set can be described thus: Antiproliferative activity against human SU-DHL-5 cells assessed as cell viability measured after 72 hrs by CellTiter-Glo assay. The class given is functional, cell-based. The settings on record: SU-DHL-5, 72 h. An outline of the steps: (§2)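 Cells grown in RPMI 1640 with 10% heat-inactivated FBS and penicillin/streptomycin at 37 °C, 5% CO2, mycoplasma-negative. Seeded at 10^4/ml. Compounds dispensed digitally from 10 mM or 1 mM DMSO stocks, DMSO equalized, triplicate wells. After 72 h, CellTiter-Glo added for 10–15 min at room temperature and luminescence read.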
On the technique in general: Cellular ATP, detected with luciferase, serves as a proxy for viable cell number.

The nature of data set [9]: Half life in male CD1 mouse at 3 mg/kg, IV measured upto 24 hrs by LC-MS/MS-39 analysis. The format is ADME, organism-based. The settings on record: in vivo. Summed up: as §1
The next data set deals with MOLT-4. The data set can be described thus: Antiproliferative activity against human MOLT-4 cells assessed as cell viability measured after 72 hrs by CellTiter-Glo assay. The settings on record: MOLT-4, 72 h. The format is functional, cell-based. Summed up:
as §2

For data set [10], the target named is von Hippel-Lindau disease tumor suppressor/Cyclin-dependent kinase 1 (Homo sapiens) (UniProt P06493+P40337). The data set can be described thus: PROTAC activity at CDK1/VHL in human Jurkat cells assessed as degradation of CDK7 measured at 10 to 500 nM after 6 hrs incubation by Western blotting analysis. The format is cell-based. The settings on record: dose 10-500 nM.

Data set [11] is described as follows: Observed volume of distribution at steady state in male CD1 mouse at 3 mg/kg, IV measured upto 24 hrs by LC-MS/MS-39 analysis. The format is ADME, organism-based. The settings on record: in vivo, read-out: Vdss. Summed up:
as §1

Data set [12] has as its target von Hippel-Lindau disease tumor suppressor/Cyclin-dependent kinase 9 (Homo sapiens) (UniProt P50750+P40337). In words: PROTAC activity at CDK9/VHL in human Jurkat cells assessed as degradation of CDK7 measured at 10 to 500 nM after 6 hrs incubation by Western blotting analysis. The class given is cell-based. The settings on record: dose 10-500 nM.
Data set [13] is described as follows: Cmax in male CD1 mouse at 10 mg/kg, IP measured upto 24 hrs by LC-MS/MS-39 analysis. The format is ADME, organism-based. The settings on record: in vivo. An outline of the steps: (§3)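 Male CD1 mice, n=3, one 10 mg/kg intraperitoneal dose. Blood sampled at 0, 0.25, 0.5, 1, 2, 4, 6, 8 and 24 h. Kept on wet ice and spun to plasma (2000 g, 5 min, 4 °C) within 15 min, stored at about −70 °C. Protein precipitation with acetonitrile, then LC-MS/MS. Values are mean ± SD of three mice.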

Data set [14] deals with von Hippel-Lindau disease tumor suppressor/Cyclin-dependent kinase 2 (Homo sapiens) (UniProt P24941+P40337). In words: PROTAC activity at CDK2/VHL in human Jurkat cells assessed as degradation of CDK7 measured at 10 to 500 nM after 6 hrs incubation by Western blotting analysis. The format is cell-based. The settings on record: dose 10-500 nM.
A further data set deals with A549. In words: Antiproliferative activity against human A549 cells assessed as cell viability measured after 72 hrs by CellTiter-Glo assay. The format is functional, cell-based. The settings on record: A549, 72 h. An outline of the steps:
as §2

Another data set addresses CDK7/Cyclin H/MNAT1 (Homo sapiens, UniProt P50613). In words: Inhibition of CDK7/CycH/MNAT1 (unknown origin) assessed as change in TR-FRET ratio using Cdk7/9tide as substrate and ATP by in vitro Adapta Eu kinase assay. The format is protein-complex assay. Summed up:
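Adapta Eu kinase assay run at ThermoFisher on CDK7/Cyclin H/MNAT1 with ATP at Km.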
A general note: TR-FRET usually uses a lanthanide donor and a delayed reading to cut background.

The nature of data set [15]: AUClast in male CD1 mouse at 10 mg/kg, IP measured upto 24 hrs by LC-MS/MS-39 analysis. The settings on record: in vivo. The format is ADME, organism-based. An outline of the steps:
as §3

In general, Cmax refers to the maximum level reached in the sampled fluid or tissue. A word on the IC50: it is the concentration at which inhibition is half-maximal.

Activity calls are given as the source filed them. No cut-off for these calls is given here.

T1 sequence (P40337 whole entry, looked up): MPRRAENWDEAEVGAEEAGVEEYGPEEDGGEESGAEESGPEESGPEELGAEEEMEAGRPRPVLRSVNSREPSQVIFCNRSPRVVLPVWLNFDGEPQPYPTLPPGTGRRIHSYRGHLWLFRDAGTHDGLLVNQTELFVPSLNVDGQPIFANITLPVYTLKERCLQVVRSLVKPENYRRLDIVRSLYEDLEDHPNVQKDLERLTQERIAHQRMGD
T1 sequence (P50613 whole entry, looked up): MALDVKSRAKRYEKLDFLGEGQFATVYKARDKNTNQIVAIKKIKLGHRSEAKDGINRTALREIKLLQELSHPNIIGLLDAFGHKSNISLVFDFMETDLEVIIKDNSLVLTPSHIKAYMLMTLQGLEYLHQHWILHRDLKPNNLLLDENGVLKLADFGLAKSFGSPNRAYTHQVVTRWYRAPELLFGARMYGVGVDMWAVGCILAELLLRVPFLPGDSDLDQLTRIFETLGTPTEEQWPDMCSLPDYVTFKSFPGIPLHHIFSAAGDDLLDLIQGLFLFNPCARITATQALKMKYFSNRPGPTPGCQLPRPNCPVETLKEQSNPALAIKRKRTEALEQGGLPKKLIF
Chain of von Hippel-Lindau disease tumor suppressor/Cyclin-dependent kinase 5 (Homo sapiens) (P40337 whole entry, looked up): as the sequence (P40337 whole entry, looked up) above
Chain of von Hippel-Lindau disease tumor suppressor/Cyclin-dependent kinase 5 (Homo sapiens) (Q00535 whole entry, looked up): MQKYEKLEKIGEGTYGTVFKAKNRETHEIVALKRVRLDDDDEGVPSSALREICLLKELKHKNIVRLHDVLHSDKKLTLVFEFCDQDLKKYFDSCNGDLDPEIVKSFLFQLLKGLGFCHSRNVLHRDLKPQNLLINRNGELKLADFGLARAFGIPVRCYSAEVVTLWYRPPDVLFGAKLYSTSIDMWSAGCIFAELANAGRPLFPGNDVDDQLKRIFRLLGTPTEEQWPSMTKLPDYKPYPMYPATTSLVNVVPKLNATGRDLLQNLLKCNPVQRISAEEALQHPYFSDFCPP
Chain of von Hippel-Lindau disease tumor suppressor/Cyclin-dependent kinase 9 (Homo sapiens) (P40337 whole entry, looked up): as the sequence (P40337 whole entry, looked up) above
Chain of von Hippel-Lindau disease tumor suppressor/Cyclin-dependent kinase 9 (Homo sapiens) (P50750 whole entry, looked up): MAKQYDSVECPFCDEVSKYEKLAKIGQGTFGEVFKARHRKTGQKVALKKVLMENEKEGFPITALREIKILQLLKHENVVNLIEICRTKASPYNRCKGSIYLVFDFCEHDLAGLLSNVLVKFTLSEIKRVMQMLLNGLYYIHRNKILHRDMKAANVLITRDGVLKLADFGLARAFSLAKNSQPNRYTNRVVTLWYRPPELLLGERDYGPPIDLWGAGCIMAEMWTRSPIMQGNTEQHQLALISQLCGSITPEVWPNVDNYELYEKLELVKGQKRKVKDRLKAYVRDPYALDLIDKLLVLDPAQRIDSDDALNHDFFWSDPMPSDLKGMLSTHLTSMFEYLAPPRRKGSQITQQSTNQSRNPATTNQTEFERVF
Chain of von Hippel-Lindau disease tumor suppressor/Cyclin-dependent kinase 6 (Homo sapiens) (P40337 whole entry, looked up): as the sequence (P40337 whole entry, looked up) above
Chain of von Hippel-Lindau disease tumor suppressor/Cyclin-dependent kinase 6 (Homo sapiens) (Q00534 whole entry, looked up): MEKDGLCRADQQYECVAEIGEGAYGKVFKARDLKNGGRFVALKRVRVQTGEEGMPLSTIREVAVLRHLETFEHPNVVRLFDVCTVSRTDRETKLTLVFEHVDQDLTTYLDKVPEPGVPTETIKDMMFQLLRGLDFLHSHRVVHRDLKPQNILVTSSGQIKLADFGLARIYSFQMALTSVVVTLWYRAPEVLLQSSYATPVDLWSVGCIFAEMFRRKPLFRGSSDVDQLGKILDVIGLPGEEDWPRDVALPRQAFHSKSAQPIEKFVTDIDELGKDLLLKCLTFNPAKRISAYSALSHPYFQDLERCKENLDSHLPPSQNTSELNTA
Chain of CDK7/Cyclin H/MNAT1 (P51946 whole entry): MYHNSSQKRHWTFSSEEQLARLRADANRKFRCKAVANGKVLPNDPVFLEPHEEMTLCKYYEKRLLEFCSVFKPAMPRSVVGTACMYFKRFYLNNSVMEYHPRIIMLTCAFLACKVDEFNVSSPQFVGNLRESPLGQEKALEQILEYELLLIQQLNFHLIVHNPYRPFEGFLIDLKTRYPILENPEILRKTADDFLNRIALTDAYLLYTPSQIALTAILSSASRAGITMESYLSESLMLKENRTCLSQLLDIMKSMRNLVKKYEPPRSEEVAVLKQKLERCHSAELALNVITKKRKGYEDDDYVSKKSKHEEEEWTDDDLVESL
Chain of CDK7/Cyclin H/MNAT1 (P50613 whole entry): as the sequence (P50613 whole entry, looked up) above
Chain of CDK7/Cyclin H/MNAT1 (P51948 whole entry, further chain): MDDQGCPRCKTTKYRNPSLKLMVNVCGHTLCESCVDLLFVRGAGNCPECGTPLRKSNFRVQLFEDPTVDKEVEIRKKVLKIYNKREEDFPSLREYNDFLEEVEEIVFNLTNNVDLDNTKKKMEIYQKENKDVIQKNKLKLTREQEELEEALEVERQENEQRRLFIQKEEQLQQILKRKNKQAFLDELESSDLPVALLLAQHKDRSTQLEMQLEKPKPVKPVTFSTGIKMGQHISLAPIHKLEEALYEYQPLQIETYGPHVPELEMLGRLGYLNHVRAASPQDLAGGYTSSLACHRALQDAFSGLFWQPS
Chain of von Hippel-Lindau disease tumor suppressor/Cyclin-dependent kinase 4 (Homo sapiens) (P11802 2-303 limits assumed): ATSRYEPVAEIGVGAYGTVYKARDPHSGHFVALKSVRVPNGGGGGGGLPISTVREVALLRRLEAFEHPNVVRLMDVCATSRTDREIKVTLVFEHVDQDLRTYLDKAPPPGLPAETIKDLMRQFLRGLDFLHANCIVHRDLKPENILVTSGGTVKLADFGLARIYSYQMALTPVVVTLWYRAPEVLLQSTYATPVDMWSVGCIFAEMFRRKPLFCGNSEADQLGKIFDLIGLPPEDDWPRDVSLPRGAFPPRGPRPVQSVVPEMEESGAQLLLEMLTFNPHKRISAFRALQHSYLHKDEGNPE
Chain of von Hippel-Lindau disease tumor suppressor/Cyclin-dependent kinase 4 (Homo sapiens) (P40337 whole entry partner): as the sequence (P40337 whole entry, looked up) above
Chain of von Hippel-Lindau disease tumor suppressor/Cyclin-dependent kinase 1 (Homo sapiens) (P06493 whole entry, looked up): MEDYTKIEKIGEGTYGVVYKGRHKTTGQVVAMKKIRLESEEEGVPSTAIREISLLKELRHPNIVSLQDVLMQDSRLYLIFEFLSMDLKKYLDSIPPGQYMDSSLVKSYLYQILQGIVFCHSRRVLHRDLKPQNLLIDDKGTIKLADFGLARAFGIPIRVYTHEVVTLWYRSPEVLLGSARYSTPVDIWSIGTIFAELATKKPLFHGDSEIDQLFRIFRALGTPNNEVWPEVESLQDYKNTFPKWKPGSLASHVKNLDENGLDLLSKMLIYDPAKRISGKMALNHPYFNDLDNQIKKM
Chain of von Hippel-Lindau disease tumor suppressor/Cyclin-dependent kinase 1 (Homo sapiens) (P40337 whole entry, looked up): as the sequence (P40337 whole entry, looked up) above

On to `Cc1ncsc1-c1ccc([C@H](C)NC(=O)[C@@H]2C[C@@H](O)CN2C(=O)[C@@H](NC(=O)CCCC#Cc2ccc(C(=O)Nc3n[nH]c4c3CN(C(=O)N[C@H](CN(C)C)c3ccccc3)C4(C)C)cc2)C(C)(C)C)cc1`, for which the Cmax in data set [1] is 17.1 µM; in data set [13] it was 3.39 µM. In addition, the Activity was 95% in data set [2], “Dose-Dependent Effect” in data set [3] and “Dose-Dependent Effect” in data set [8]. Also, the result in data set [4], in [5], in data set [6], in data set [7], in [10] and in data set [12] was inactive. The outcome in data set [14] was inactive. The half-inhibitory concentration (IC50) with SU-DHL-5 came to 52 nM; in the data set with MOLT-4, 89 nM; in the data set on A549, 332 nM; at CDK7/Cyclin H/MNAT1, 20.1 nM. In data set [9], the t1/2 came out at 3.76 h. Moreover, the Vd in [11] was 0.345 L/kg. Also, the AUClast in data set [15] amounted to 19.4 µM·h.
